Experimental findings from ChEMBL document CHEMBL4257590, “Semisynthesis of Platensimycin Derivatives with Antibiotic Activities in Mice via Suzuki-Miyaura Cross-Coupling Reactions” (J Med Chem, 2018) are described below.

In series [1] the test system is Staphylococcus aureus. Kind of series: Antibacterial activity against methicillin-resistant Staphylococcus aureus infected in C57BL/6J mouse assessed as reduction in bacterial load in kidney at 50 mg/kg, ip administered 1 and 5 hrs postinfection and measured at 12 hrs post bacterial infection. The series is classed as functional, organism-based. An outline of the steps:
(§1)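 Female C57BL/6J mice, 6–8 weeks, 18–21 g, infected ip with 2 × 10^7 CFU MRSA in 0.2 ml saline with 5% hog gastric mucin. Dosed ip 50 mg/kg at 1 and 5 h post-infection; test agents at 5 mg/mL in 12.5% DMSO/30% propanediol/30% PEG400/27.5% saline, vancomycin in saline, saline control. At 12 h blood and homogenized kidneys plated on LB agar overnight at 37 °C for CFU; n = 5, mean ± SEM, unpaired two-tailed t-test.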

The subject of series [2] is Mus musculus. As to the kind of experiment: Toxicity in C57BL/6J mouse infected with methicillin-resistant Staphylococcus aureus assessed as effect on mouse body weight at 10 mg/kg, ip administered 1 and 5 hrs postinfection and measured for 7 days. The class given is organism-based. The settings on record: in vivo, 168 h. An outline of the steps:
(§2)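 Lethal peritonitis: female C57BL/6J mice, 6–8 weeks, 18–21 g, infected ip with 2 × 10^7 CFU MRSA in 0.5 ml saline with 5% (w/v) mucin. Treated ip 0.2 mL/mouse at 1 and 5 h post-infection (n = 5/group): 50 mg/kg at 5 mg/mL in 12.5% DMSO vehicle, or 10 mg/kg at 1 mg/mL in 2.5% DMSO/30% propanediol/30% PEG400/37.5% saline; vancomycin in saline, saline control. Checked twice daily for survival and body weight over 7 days.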

The subject of series [3] is Staphylococcus aureus. Kind of series: Antibacterial activity against methicillin-resistant Staphylococcus aureus infected in C57BL/6J mouse assessed as reduction in bacterial load in blood at 50 mg/kg, ip administered 1 and 5 hrs postinfection and measured at 12 hrs post bacterial infection. The class given is functional, organism-based. An outline of the steps: as §1

For series [4], the system named is Staphylococcus aureus. As to the kind of experiment: Antibacterial activity against methicillin-resistant Staphylococcus aureus after 18 hrs in presence of 10% human serum by resazurin dye-based assay. The class given is functional. An outline of the steps:
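One clinical MRSA strain grown to exponential phase (OD600 = 0.5), diluted to 10^6 CFU/ml in Mueller-Hinton broth; 100 μl compound dilutions mixed with 100 μl bacteria with or without 10% human serum, 18 h at 37 °C. Resazurin (0.66 mM, 50 μl) then added and read visually.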
A general note: The colour change of resazurin is a common sign of viable cells or microbes.

In series [5] the test system is Staphylococcus aureus. As to the kind of experiment: Antibacterial activity against methicillin-sensitive Staphylococcus aureus isolate 1 after 16 hrs by agar dilution method. The series is classed as functional. The note with it: isolate 1, 16 h. An outline of the steps:
(§3)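 Agar dilution in LB agar with compound (from methanol solutions) at final 0.5–64 μg/ml per plate. Strains grown 16 h at 37 °C, 250 rpm in LB broth, adjusted to OD600 0.25±0.05, diluted 10^4-fold; 2 μl spotted per plate, incubated 16 h at 37 °C. MIC = lowest concentration with no visible colonies; at least two independent experiments. Linezolid and PTM as controls.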

For series [6], the system named is Staphylococcus aureus. Kind of series: Antibacterial activity against methicillin-resistant Staphylococcus aureus isolate 4 after 16 hrs by agar dilution method. The series is classed as functional. The settings on record: isolate 4, 16 h. An outline of the steps:
as §3

Series [7] relates to Staphylococcus aureus. Kind of series: Antibacterial activity against methicillin-resistant Staphylococcus aureus isolate 6 after 16 hrs by agar dilution method. The class given is functional. The note with it: isolate 6, 16 h. In a few lines: as §3
On the technique in general: In agar dilution, organisms are placed on agar that contains the substance at set levels.

The test system of series [8] is Staphylococcus aureus. As to the kind of experiment: Antibacterial activity against methicillin-resistant Staphylococcus aureus isolate 5 after 16 hrs by agar dilution method. The class given is functional. The note with it: isolate 5, 16 h. In a few lines: as §3
The subject of series [9] is Staphylococcus aureus. Kind of series: Antibacterial activity against methicillin-resistant Staphylococcus aureus isolate 3 after 16 hrs by agar dilution method. The series is classed as functional. The settings on record: isolate 3, 16 h. In a few lines:
as §3

The subject of series [10] is Staphylococcus aureus. Kind of series: Antibacterial activity against Staphylococcus aureus ATCC 29213 after 16 hrs by agar dilution method. The class given is functional. The note with it: ATCC 29213, 16 h. In a few lines:
as §3

For series [11], the system named is Staphylococcus aureus. Kind of series: Antibacterial activity against methicillin-sensitive Staphylococcus aureus isolate 2 after 16 hrs by agar dilution method. The series is classed as functional. The settings on record: isolate 2, 16 h. An outline of the steps:
as §3

For series [12], the system named is Staphylococcus aureus. Kind of series: Antibacterial activity against methicillin-resistant Staphylococcus aureus infected in C57BL/6J mouse assessed as protection against lethal peritonitis by measuring mouse survival at 50 mg/kg, ip administered 1 and 5 hrs postinfection and measured up to 24 hrs post infection. The series is classed as functional, organism-based. An outline of the steps: as §2

The subject of series [13] is Mus musculus. Kind of series: Toxicity in C57BL/6J mouse infected with methicillin-resistant Staphylococcus aureus assessed as mouse death at 50 mg/kg, […] measured within 48 hrs. The class given is organism-based. The note with it: in vivo, ip.

The structures appear in SMILES notation. Converted amounts (≈) assume the structure as drawn. The source made the active and inactive calls. No cut-off for these calls is given here.

For `CN[C@H](CC(C)C)C(=O)N[C@H]1C(=O)N[C@@H](CC(N)=O)C(=O)N[C@H]2C(=O)N[C@H]3C(=O)N[C@H](C(=O)N[C@H](C(=O)O)c4cc(O)cc(O)c4-c4cc3ccc4O)[C@H](O)c3ccc(c(Cl)c3)Oc3cc2cc(c3O[C@@H]2O[C@H](CO)[C@@H](O)[C@H](O)[C@H]2O[C@H]2C[C@](C)(N)[C@H](O)[C@H](C)O2)Oc2ccc(cc2Cl)[C@H]1O` [VANCOMYCIN], the outcome in the series on Staphylococcus aureus [1] and with Staphylococcus aureus [3] was Active. In addition, in the series with Mus musculus [2], the Activity entry is reported as “Non-Toxic”.

Broadly, the MIC is the lowest concentration found to suppress growth. In the case of `C[C@]12C[C@@]34C=CC(=O)[C@@](C)(CCC(=O)Nc5c(O)ccc(C(=O)O)c5O)[C@@H]3[C@H](C[C@H]1C4)O2`, the minimal inhibitory concentration (MIC) with Staphylococcus aureus [4] came out at 8 µg/mL; in the series with Staphylococcus aureus [5] it was 0.5 µg/mL (≈ 1.13 µM); in the series with Staphylococcus aureus [6], 1 µg/mL (≈ 2.27 µM); against Staphylococcus aureus [7], 1 µg/mL (≈ 2.27 µM); in the series with Staphylococcus aureus [8], 1 µg/mL (≈ 2.27 µM); in the series with Staphylococcus aureus [9], 0.5 µg/mL (≈ 1.13 µM). For the same compound, the MIC with Staphylococcus aureus [10] and with Staphylococcus aureus [11] was 0.5 µg/mL (≈ 1.13 µM) each time. The result in the series with Staphylococcus aureus [1] and in the series on Staphylococcus aureus [3] was Active.

In the case of `C[C@]12C[C@@]34C=C(c5cc6cccc7ccc8cccc5c8c76)C(=O)[C@@](C)(CCC(=O)Nc5c(O)ccc(C(=O)O)c5O)[C@@H]3[C@H](C[C@H]1C4)O2`, the MIC in the series on Staphylococcus aureus [4] came to 4 µg/mL; in the series on Staphylococcus aureus [5], 2 µg/mL (≈ 3.12 µM); against Staphylococcus aureus [6], 2 µg/mL (≈ 3.12 µM); in the series on Staphylococcus aureus [7], 2 µg/mL (≈ 3.12 µM); in the series with Staphylococcus aureus [8] it was 4 µg/mL (≈ 6.23 µM); against Staphylococcus aureus [9], 4 µg/mL (≈ 6.23 µM). The MIC in the series on Staphylococcus aureus [10] and against Staphylococcus aureus [11] was 2 µg/mL (≈ 3.12 µM) each time. For the same compound, the outcome in the series with Staphylococcus aureus [12] was inactive. The outcome with Staphylococcus aureus [1] and with Staphylococcus aureus [3] was Active. Further, the results for the Activity entry in the series on Mus musculus [2] and with Mus musculus [13] were “Non-Toxic” and “Toxic”, respectively.
